Measurements as given in ChEMBL document CHEMBL3232916, “1-(4-Methoxyphenyl)-5-(3,4,5-trimethoxyphenyl)-1H-1,2,4-triazole-3-carboxamides: synthesis, molecular modeling, evaluation of their anti-inflammatory activity and ulcerogenicity” (Eur J Med Chem, 2014).
pIC50: −log10 of the molar value.

Columns and labels:
Rattus norvegicus [1] = assay: Antiinflammatory activity in albino rat assessed as inhibition of carrageenan-induced paw edema at 0.28 mmol/kg, po administered 30 mins before carrageenan challenge measured after 1 hr relative to control; format: functional
In short: (§1)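 Male albino rats, n = 4 per group. Dosed orally as a suspension in 0.5% w/v CMC in water; controls received CMC alone. 0.1 mL of freshly prepared 1% carrageenan in saline was injected subplantar into the right hind paw 30 min after dosing, with saline in the left paw. Right paw thickness was read by Vernier caliper before and at 1–5 h. Result is % decrease in edema vs control, mean ± S.E.M.; one-way ANOVA.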

Rattus norvegicus [2] = assay: Antiinflammatory activity in albino rat assessed as inhibition of carrageenan-induced paw edema at 0.28 mmol/kg, po administered 30 mins before carrageenan challenge measured after 2 hrs relative to control; format: functional; in short: as §1
Rattus norvegicus [3] = assay: Ulcerogenic effect in albino rat assessed as ulcer index at 0.28 mmol/kg, po; format: toxicity, organism-based; conditions: in vivo
In short: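 Rat gastric ulcers were graded by area: level I <1 mm², level II 1–3 mm², level III >3 mm². Ulcer index = 1×(level I count) + 2×(level II) + 3×(level III). Reported as mean ± S.E.M., n = 4.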

Rattus norvegicus [4] = assay: Antiinflammatory activity in albino rat assessed as inhibition of carrageenan-induced paw edema at 0.28 mmol/kg, po administered 30 mins before carrageenan challenge measured after 3 hrs relative to control; format: functional; in short: as §1
Rattus norvegicus [5] = assay: Antiinflammatory activity in albino rat assessed as inhibition of carrageenan-induced paw edema at 0.28 mmol/kg, po administered 30 mins before carrageenan challenge measured after 4 hrs relative to control; format: functional; in short: as §1
Rattus norvegicus [6] = assay: Antiinflammatory activity in albino rat assessed as inhibition of carrageenan-induced paw edema at 0.28 mmol/kg, po administered 30 mins before carrageenan challenge measured after 3 hrs relative to celecoxib; format: functional; conditions: read-out: INH
In short: (§2)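 Calculated from the 3 h % edema inhibition in carrageenan paw edema (male albino rats, oral dosing in 0.5% CMC 30 min before 1% carrageenan subplantar injection). Expressed as % of the inhibition given by the reference drug in the same assay.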

Rattus norvegicus [7] = assay: Antiinflammatory activity in albino rat assessed as inhibition of carrageenan-induced paw edema at 0.28 mmol/kg, po administered 30 mins before carrageenan challenge measured after 5 hrs relative to control; format: functional; in short: as §1
Rattus norvegicus [8] = assay: Antiinflammatory activity in albino rat assessed as inhibition of carrageenan-induced paw edema at 0.28 mmol/kg, po administered 30 mins before carrageenan challenge measured after 3 hrs relative to indomethacin; format: functional; conditions: read-out: INH; in short: as §2
[9] = Selectivity ratio IC50 for ovine COX1 to IC50 for human recombinant COX2
[10] = molecular target: T1, Prostaglandin G/H synthase 2 (Homo sapiens, UniProt P35354); assay: Inhibition of human recombinant COX2 assessed as prostaglandin F2alpha level
T1 sequence (P35354 whole entry): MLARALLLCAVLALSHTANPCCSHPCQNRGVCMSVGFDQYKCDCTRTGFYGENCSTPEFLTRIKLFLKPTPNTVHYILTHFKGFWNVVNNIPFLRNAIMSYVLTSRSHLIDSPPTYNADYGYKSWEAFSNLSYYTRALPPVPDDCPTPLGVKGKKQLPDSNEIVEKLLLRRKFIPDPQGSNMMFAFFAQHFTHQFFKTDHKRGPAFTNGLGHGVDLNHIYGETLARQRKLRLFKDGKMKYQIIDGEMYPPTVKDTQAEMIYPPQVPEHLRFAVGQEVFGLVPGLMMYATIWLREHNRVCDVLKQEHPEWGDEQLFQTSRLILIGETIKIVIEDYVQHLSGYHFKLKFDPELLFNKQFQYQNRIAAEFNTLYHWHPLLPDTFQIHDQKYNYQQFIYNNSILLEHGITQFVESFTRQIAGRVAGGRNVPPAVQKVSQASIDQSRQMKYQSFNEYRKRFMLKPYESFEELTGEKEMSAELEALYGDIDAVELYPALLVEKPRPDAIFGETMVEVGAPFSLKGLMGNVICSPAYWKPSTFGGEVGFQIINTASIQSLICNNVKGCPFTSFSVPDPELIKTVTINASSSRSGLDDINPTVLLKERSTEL

[11] = molecular target: T2, Prostaglandin G/H synthase 1 (Ovis aries, UniProt P05979); assay: Inhibition of ovine COX1 assessed as prostaglandin F2alpha level
T2 sequence (P05979 whole entry): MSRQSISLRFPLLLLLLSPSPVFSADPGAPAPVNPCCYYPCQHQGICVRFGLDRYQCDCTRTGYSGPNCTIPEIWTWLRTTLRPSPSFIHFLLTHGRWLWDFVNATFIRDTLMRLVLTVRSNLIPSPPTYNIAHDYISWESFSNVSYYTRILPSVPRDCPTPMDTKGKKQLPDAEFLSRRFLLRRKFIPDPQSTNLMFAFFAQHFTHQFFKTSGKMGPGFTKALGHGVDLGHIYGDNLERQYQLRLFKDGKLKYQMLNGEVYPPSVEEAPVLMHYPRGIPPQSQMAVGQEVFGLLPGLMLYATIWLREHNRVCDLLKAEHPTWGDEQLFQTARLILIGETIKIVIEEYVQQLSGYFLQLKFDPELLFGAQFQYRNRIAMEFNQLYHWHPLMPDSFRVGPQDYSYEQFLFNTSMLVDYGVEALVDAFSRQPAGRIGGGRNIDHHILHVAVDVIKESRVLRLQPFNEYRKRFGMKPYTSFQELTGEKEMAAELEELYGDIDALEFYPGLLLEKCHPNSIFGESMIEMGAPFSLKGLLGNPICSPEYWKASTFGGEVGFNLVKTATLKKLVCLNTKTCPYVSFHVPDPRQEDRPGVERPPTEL

| Ratio IC50 [9] | pIC50 [10] | pIC50 [11] | Structure (SMILES) | inhibition in vivo at 280 µmol/kg (Rattus norvegicus [1]) [%] | inhibition in vivo at 280 µmol/kg (Rattus norvegicus [2]) [%] | UI (Rattus norvegicus [3]) | inhibition in vivo at 280 µmol/kg (Rattus norvegicus [4]) [%] | inhibition in vivo at 280 µmol/kg (Rattus norvegicus [5]) [%] | paw edema inhibition relative to celecoxib at 280 µmol/kg (Rattus norvegicus [6]) [%] | inhibition in vivo at 280 µmol/kg (Rattus norvegicus [7]) [%] | paw edema inhibition relative to indomethacin at 280 µmol/kg (Rattus norvegicus [8]) [%] |
| --- | --- | --- | --- | --- | --- | --- | --- | --- | --- | --- | --- |
| – | – | – | COc1ccc(-n2nc(C(=O)Nc3ccc(C)cc3)nc2-c2cc(OC)c(OC)c(OC)c2)cc1 | 38 | 60 | 5.5 | 60 | 58 | 88 | 42 | 77 |
| 0.86 | 4.33 | 4.40 | COc1ccc(-n2nc(C(=O)NN)nc2-c2cc(OC)c(OC)c(OC)c2)cc1 | 36 | 47 | 2 | 57 | 54 | 84 | 56 | 73 |
| – | – | – | COc1ccc(-n2nc(C(N)=O)nc2-c2cc(OC)c(OC)c(OC)c2)cc1 | 40 | 59 | 9 | 72 | 71 | 106 | 64 | 92 |
| – | – | – | COc1ccc(-n2nc(C(=O)Nc3cccc(C(F)(F)F)c3)nc2-c2cc(OC)c(OC)c(OC)c2)cc1 | 48 | 55 | 5 | 65 | 56 | 96 | 50 | 83 |
| – | – | – | COc1ccc(-n2nc(C(=O)Nc3ccc(O)cc3)nc2-c2cc(OC)c(OC)c(OC)c2)cc1 | 36 | 35 | 1 | 50 | 37 | 74 | 27 | 64 |
| – | – | – | CCNC(=O)c1nc(-c2cc(OC)c(OC)c(OC)c2)n(-c2ccc(OC)cc2)n1 | 60 | 68 | 9 | 69 | 58 | 101 | 52 | 88 |
| 0.67 | 4.17 | 4.34 | CNC(=O)c1nc(-c2cc(OC)c(OC)c(OC)c2)n(-c2ccc(OC)cc2)n1 | 56 | 74 | 7.5 | 74 | 65 | 109 | 50 | 95 |
